In ChEMBL document CHEMBL1127498, “Synthesis and DNA-sequence selectivity of a series of mono- and difunctional 9-aminoacridine nitrogen mustards” (J Med Chem, 1994) one finds IC50 data, which are given here for eleven molecules.

For orientation: IC50 means the concentration that gives 50% inhibition. Higher therefore signals lower potency.

For this assay, the system named is HT-29. Kind of assay: Concentration required to inhibit colony formation by 50% in human colon carcinoma HT-29 cells. In kind it is functional, cell-based. In short, it runs like this: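 HT-29 cells grown in Eagle's MEM with 15% heat-inactivated FBS. Exponential-phase cells (2 × 10⁵/mL) plated, treated 16-20 h later with a range of drug concentrations for 30 min at 37 °C in medium with 1% serum. Washed twice, trypsinized, replated in triplicate at 10^2, 10^3, 10^4 cells/25-cm² flask for colony counts. At least two independent experiments; untreated plating efficiency 40-65%.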

As for `CCN(CCCl)CCCCCCNc1c2ccccc2nc2ccc(OC)cc12`, half-maximal inhibition (IC50) required 750 nM.

`COc1ccc2nc3ccccc3c(NCCN(CCCl)CCCl)c2c1` had an IC50 of 110 nM.

`COc1ccc2nc3ccccc3c(NCCCCCN(CCCl)CCCl)c2c1` came in with an IC50 of 30 nM.

`COc1ccc2nc3ccccc3c(NCCCN(CCCl)CCCl)c2c1` registered an IC50 of 20 nM.

`CCN(CCCl)CCCCCNc1c2ccccc2nc2ccc(OC)cc12` showed an IC50 of 700 nM. Against the preceding molecule, the IC50 is about 35-fold higher.

In turn, `CCN(CCCl)CCNc1c2ccccc2nc2ccc(OC)cc12` showed an IC50 of 1100 nM.

As to `CCN(CCCl)CCCCNc1c2ccccc2nc2ccc(OC)cc12`, the IC50 worked out at 250 nM.

`COc1ccc2nc3ccccc3c(NCCCCCCN(CCCl)CCCl)c2c1` returned an IC50 of 60 nM.

`CCN(CC)CCCC(C)Nc1c2ccc(Cl)cc2nc2ccc(OC)cc12` (stereo unspecified) [QUINACRINE] gave an IC50 of 55000 nM.

Take `CCN(CCCl)CCCNc1c2ccccc2nc2ccc(OC)cc12`: the IC50 is 370 nM.

As to `COc1ccc2nc3ccccc3c(NCCCCN(CCCl)CCCl)c2c1`, half-maximal inhibition (IC50) was put at 10 nM.
